A word on the inhibition in vivo: it is the percentage by which the read-out fell short of the control. A low value points to a response near the control. What is called inhibition is the change of the read-out against control, counted positive when it falls.

The record followed here is ChEMBL document CHEMBL1124479, “N-[(arylmethoxy)phenyl] and N-[(arylmethoxy)naphthyl] sulfonamides: potent orally active leukotriene D4 antagonists of novel structure” (J Med Chem, 1989).

Assay [1] deals with Cavia porcellus. Nature of the assay: Inhibition of Leukotriene D4 induced bronchoconstriction when compound was administered perorally at a dose of 50 mg/kg in guinea pig. Type of assay: functional. Conditions: route oral. A digest of the protocol:
(§1)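 Single-dose screen in guinea pigs, with n animals per group. Significance versus control used a two-tailed Student's t test (p < 0.05), or one-way ANOVA with contrasts based on each treatment's difference from its own control mean.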

In assay [2] the test system is Cavia porcellus. Nature of the assay: Inhibition of Leukotriene D4 induced bronchoconstriction when compound was administered intraduodenally at a dose of 25 mg/kg in guinea pig.
Assay [3] concerns Cavia porcellus. Nature of the assay: Inhibition of ovalbumin-induced bronchoconstriction when compound was administered intraduodenally at a dose of 50 mg/kg in guinea pig. Conditions: route intraduodenal. Type of assay: functional. Summed up:
as §1

Assay [4] has as its system Cavia porcellus. Nature of the assay: Inhibition of ovalbumin-induced bronchoconstriction when compound was administered perorally at a dose of 50 mg/kg in guinea pig. The class given is functional. The settings on record: route oral. A digest of the protocol:
as §1

For assay [5], the system named is Cavia porcellus. Nature of the assay: Inhibition of Leukotriene D4 induced bronchoconstriction in guinea pig by 50 mg/kg i.d. Conditions: at 50 mg/kg.
The test system of assay [6] is Cavia porcellus. Nature of the assay: Inhibition of Leukotriene D4 induced bronchoconstriction when compound was administered perorally at a dose of 25 mg/kg in guinea pig. The class given is functional. The settings on record: route oral. Summed up: as §1
In assay [7] the test system is Cavia porcellus. Nature of the assay: Inhibition of ovalbumin-induced bronchoconstriction when compound was administered perorally at a dose of 25 mg/kg in guinea pig. The class given is functional. Conditions: route oral. Summed up: as §1
In assay [8] the test system is Cavia porcellus. Nature of the assay: Percentage inhibition of Leukotriene D4 when Compound was administered perorally at a dose of 50 mg/kg in guinea pig,. Conditions: route oral. Type of assay: functional. Summed up:
as §1

In turn, `O=C1CS(=O)(=O)Nc2cc(OCc3ccc4ccccc4n3)ccc21` showed an inhibition in vivo at 50 mg/kg in assay [1] of 3%. Also, in assay [2], the inhibition was found to be 78%. For the molecule `CCCS(=O)(=O)Nc1cccc(OCc2nc3ccccc3n2C)c1`, the figures for the inhibition in vivo at 50 mg/kg in assay [1], in assay [3] and in assay [4] were 36%, 31% and 17%, respectively. The inhibition in assay [5] turned out to be 37%.

As for `CCCCS(=O)(=O)Nc1cccc(OCc2ccc3ccccc3n2)c1`, the inhibition in assay [5] turned out to be 30%.

As to `O=C(O)CS(=O)(=O)Nc1cccc(OCc2ccc3ccccc3n2)c1`, the inhibition in assay [2] was determined as 58%.

For the molecule `CCS(=O)(=O)Nc1cccc2ccc(OCc3ccc4ccccc4n3)cc12`, the inhibition in assay [5] is -6%. On the same count and under the same terms, the figure for `CCCS(=O)(=O)N(c1cccc(OCc2nc3ccccc3s2)c1)S(=O)(=O)CCC` is 38%. As for `O=S(=O)(Nc1cccc(Oc2ccccn2)c1)C(F)(F)F`, the inhibition in assay [2] came to 11%.

Take `CCS(=O)(=O)Nc1cccc(OCc2ccc3ccccc3n2)c1`: 50 mg/kg produced 0% inhibition in vivo in assay [3]. Besides, the inhibition in assay [5] was determined as 83%. As to `CCS(=O)(=O)N(C)c1ccc2ccc(OCc3ccc4ccccc4n3)cc2c1`, the inhibition in assay [5] was 37%. Take `Cc1ccc(S(=O)(=O)Nc2cccc(SCc3ccc4ccccc4n3)c2)cc1`: in assay [2], the inhibition came out at 10%. For `O=S(=O)(CC(F)(F)F)Nc1cccc(OCc2ccc3ccccc3n2)c1`, the inhibition in assay [2] was found to be 100%. `O=C(O)c1ccc(S(=O)(=O)Nc2cccc(OCc3ccc4ccccc4n3)c2)cc1`: the inhibition in assay [2] came to 0%.

For the molecule `O=S(=O)(Nc1cccc(OCc2ccc3ccccc3n2)c1)c1ccc(C(F)(F)F)cc1`, the inhibition in assay [2] was determined as 46%. In assay [3], `CCCS(=O)(=O)Nc1cccc(OCc2nc3ccccc3s2)c1` gave an inhibition in vivo at 50 mg/kg of 18%. Also, the inhibition in assay [5] was found to be 48%. Consider `CCS(=O)(=O)Nc1cccc(OCc2nc3ccccc3n2C)c1`, for which the inhibition in vivo at 50 mg/kg in assay [3] was 16%. Further, in assay [5], the inhibition was 75%. In the case of `CCS(=O)(=O)Nc1cccc(OCc2cc3ccccc3s2)c1`, in assay [3], testing at 50 mg/kg gave an inhibition in vivo of 4%. Moreover, in assay [2], the inhibition came out at 13%.

With `O=S(=O)(Nc1cccc(SCc2ccc3ccccc3n2)c1)C(F)(F)F`, the values for the inhibition in vivo at 25 mg/kg in assay [6] and in assay [7] were 97% and 59%, respectively. Besides, in assay [2], the inhibition came to 85%.

Turning to `CCS(=O)(=O)Nc1ccc2ccc(OCc3nc4ccccc4s3)cc2c1`, the inhibition in assay [5] came out at 27%.

With `O=S(=O)(Nc1cccc(OCc2nc3ccccc3s2)c1)C(F)(F)F`, the inhibition in assay [2] was found to be 94%. The same measure, in the same setting: the figure for `O=S(=O)(Nc1ccc(OCc2ccc3ccccc3n2)cc1)C(F)(F)F` is 28%.

With `O=S(=O)(Nc1cccc(Oc2cccc3cccnc23)c1)C(F)(F)F`, in assay [2], the inhibition was 50%.

For `CCS(=O)(=O)Nc1ccc2ccc(OCc3ccc4ccccc4c3)cc2c1`, the inhibition in assay [5] was determined as 28%. In the case of `O=S(=O)(NCCc1cccc(OCc2ccc3ccccc3n2)c1)C(F)(F)F`, the inhibition in assay [2] amounted to 14%.

`COC(=O)CS(=O)(=O)Nc1cccc(OCc2ccc3ccccc3n2)c1`: in assay [2], the inhibition turned out to be 69%. With `CCCS(=O)(=O)N(c1cccc(OCc2ccc3ccccc3n2)c1)S(=O)(=O)CCC`, the inhibition in assay [5] is 4%. On to `CCS(=O)(=O)Nc1cccc(OCc2ccc3ccccc3c2)c1`, for which the inhibition in assay [5] was 42%. Take `CS(=O)(=O)Nc1ccc([N+](=O)[O-])cc1OCc1ccc2ccccc2n1`: the inhibition in assay [2] amounted to 28%. In the case of `CCCCS(=O)(=O)Nc1cccc(OCc2nc3ccccc3s2)c1`, in assay [3], testing at 50 mg/kg gave an inhibition in vivo of 16%. Besides, in assay [5], the inhibition was found to be 56%. Consider `CCS(=O)(=O)Nc1ccc2ccc(OCc3ccc4ccccc4n3)cc2c1`, for which the inhibition in vivo at 50 mg/kg in assay [1] was found to be 34%; in assay [3] it was 20%; in assay [4], 24%. Also, the inhibition in assay [5] amounted to 91%. As for `O=S(=O)(Nc1ccccc1OCc1ccc2ccccc2n1)C(F)(F)F`, the inhibition in assay [2] was determined as 24%. In the case of `CS(=O)(=O)Nc1ccc2ccc(OCc3ccc4ccccc4n3)cc2c1`, the inhibition in assay [5] is 68%. For the molecule `O=S(=O)(Nc1cccc(OCc2csc3ccccc23)c1)C(F)(F)F`, the inhibition in assay [2] is 13%. For the molecule `CS(=O)(=O)Nc1cccc(OCc2nc3ccccc3s2)c1`, the inhibition in vivo at 50 mg/kg in assay [3] was 44%. Also, the inhibition in assay [5] is 60%. Turning to `CCCCS(=O)(=O)Nc1cccc(OCc2nc3ccccc3n2C)c1`, 50 mg/kg produced 8% inhibition in vivo in assay [3]. Moreover, the inhibition in assay [5] was found to be 2%. For the molecule `CCCCS(=O)(=O)Nc1ccc2ccc(OCc3ccc4ccccc4n3)cc2c1`, the inhibition in assay [5] came to 51%.

On to `CCS(=O)(=O)Nc1cccc(OCc2nc3ccccc3s2)c1`, for which the values for the inhibition in vivo at 50 mg/kg in assay [3], in assay [8] and in assay [4] were 35%, 13% and 32%, respectively. Further, the inhibition in assay [5] came out at 41%.

Take `O=S(=O)(Nc1ccccc1SCc1ccc2ccccc2n1)C(F)(F)F`: the inhibition in assay [2] was -5%. Take `CN(C)S(=O)(=O)Nc1cccc(OCc2ccc3ccccc3n2)c1`: the inhibition in assay [2] was found to be 11%.
